Measured values published in publication PMC6044864 (ACS Omega, 2017).

What was measured:
[1] = system: bacteria; conditions: cited from earlier work
[2] = system: Candida albicans cells; conditions: cited from earlier work
[3] = system: human erythrocytes; conditions: cited from earlier work
[4] = system: HeLa cells; conditions: cited from earlier work
[5] = system: Trichosporon beigelii cells; conditions: cited from earlier work
[6] = Photodegradation; format: physicochemical; conditions: photostability; 10 μmol·L^–1 in 60% ACN/H2O/0.09% TFA; laser 440 nm; 0 to 50 min
In short: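 Test compound was irradiated in solution at room temperature with a pulsed 10 Hz laser at 440 nm for 50 min. UV/vis absorption spectra were recorded before irradiation and every 5 min. Absorbance maximum at 440 nm was plotted against time, and the change was taken as the difference between initial and final readings.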

Substance	Growth inhibition of bacteria [1]	Growth inhibition of Candida albicans cells [2]	Hemolytic effect [3]	Cell penetration and nuclear localisation [4]	Cell penetration and nuclear localisation [5]	Difference of absorbance at 440 nm in 50 min of exposure to light [6]
TAT peptide (47-58): carboxyl-free analogue of TAT(47-57)-NH2	inhibit the growth	inhibit the growth	without hemolytic effect	penetrate, and localize in the nucleus	penetrate, and localize in the nucleus	–
5(6)-carboxyfluorescein [FAM]	–	–	–	–	–	0.022
